Results: ChEMBL document CHEMBL1773046, “Isoprenylated flavonoids and adipogenesis-promoting constituents from Morus nigra” (2011)
Activity calls are given as the source filed them. The rule behind the calls is not given here.

What was measured:
3T3-L1 [1] = experiment: Induction of mouse 3T3L1 cell differentiation assessed as increase in accumulation of intracellular lipid droplet at 25 uM by Oil red O staining; assay type: functional, cell-based
Summary of the method: (§1)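 Following 8-day differentiation with compound applied from induction (insulin/dexamethasone/IBMX, then insulin maintenance), intracellular lipid droplets visualized by Oil Red O staining and photographed.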

3T3-L1 [2] = experiment: Induction of aP2 gene expression in mouse 3T3L1 cells assessed as increase in aP2 protein level at 6.25 uM by Western blot analysis; assay type: functional, cell-based
Summary of the method: (§2)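 3T3-L1 cells grown in DMEM/10% NCS at 37 °C, 5% CO2. Two days post-confluence, differentiation induced with 2 μg/mL insulin, 1 μM dexamethasone and 0.125 mM IBMX in 10% FBS/DMEM, then kept in 10% FBS/DMEM plus 2 μg/mL insulin. Compound added at induction and left 8 days. Cells then harvested for target protein (RIPA lysate, immunoblot) or mRNA (TRIzol RNA, RT-qPCR).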

3T3-L1 [3] = experiment: Induction of GLUT4 gene expression in mouse 3T3L1 cells assessed as increase in GLUT4 protein level at 6.25 uM by Western blot analysis; assay type: functional, cell-based; summary of the method: as §2
3T3-L1 [4] = experiment: Induction of GLUT4 gene expression in mouse 3T3L1 cells assessed as increase in GLUT4 protein level at 12.5 uM by Western blot analysis; assay type: functional, cell-based; summary of the method: as §2
3T3-L1 [5] = experiment: Induction of GLUT4 gene expression in mouse 3T3L1 cells assessed as increase in mRNA level at 10 uM by qRT-PCR analysis; assay type: functional, cell-based; summary of the method: as §2
3T3-L1 [6] = experiment: Induction of aP2 gene expression in mouse 3T3L1 cells assessed as increase in aP2 protein level at 12.5 uM by Western blot analysis; assay type: functional, cell-based; summary of the method: as §2
3T3-L1 [7] = experiment: Induction of aP2 gene expression in mouse 3T3L1 cells assessed as increase in mRNA level at 10 uM by qRT-PCR analysis; assay type: functional, cell-based; summary of the method: as §2
3T3-L1 [8] = experiment: Induction of adipogenesis in mouse 3T3L1 cells assessed as increase in triglyceride level at 50 uM after 8 days relative to control; assay type: functional
Summary of the method: (§3)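 Differentiation protocol: confluent 3T3-L1 cells held 2 days, then induced with insulin (2 μg/mL), dexamethasone (1 μM) and IBMX (0.125 mM) in 10% FBS/DMEM, then maintained with insulin. Compound present from induction for 8 days. Cellular triglyceride quantified with an enzymatic kit and compared with untreated control.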

3T3-L1 [9] = experiment: Induction of adipogenesis in mouse 3T3L1 cells assessed as increase in triglyceride level at 12.5 uM after 8 days relative to control; assay type: functional; summary of the method: as §3
3T3-L1 [10] = experiment: Induction of adipogenesis in mouse 3T3L1 cells assessed as increase in triglyceride level at 25 uM after 8 days relative to control; assay type: functional; summary of the method: as §3
3T3-L1 [11] = experiment: Induction of mouse 3T3L1 cell differentiation assessed as increase in accumulation of intracellular lipid droplet at 1 uM by Oil red O staining; assay type: functional, cell-based; summary of the method: as §1
3T3-L1 [12] = experiment: Induction of adipogenesis in mouse 3T3L1 cells assessed as increase in triglyceride level at 1 uM after 8 days relative to control; assay type: functional; summary of the method: as §3

CC(C)=CC[C@]12Oc3cc4c(c(O)c3C(=O)[C@@]1(O)Oc1cc(O)ccc12)C[C@H](C(C)(C)O)O4
Activity (3T3-L1 [1]): inactive

CC(C)=CCC/C(C)=C/CC/C(C)=C/C[C@@]12Oc3cc(O)cc(O)c3C(=O)[C@]1(O)Oc1cc(O)ccc12
Activity (3T3-L1 [1]): inactive

CC(C)=CC[C@]12Oc3cc4c(c(O)c3C(=O)[C@@]1(O)Oc1cc(O)ccc12)C[C@@H](C(C)(C)O)O4
Activity (3T3-L1 [1]): inactive

C=CC(C)(C)c1c(O)cc(O)c2c(=O)c(CC=C(C)C)c(-c3ccc(O)cc3O)oc12 [NIGRASIN I]
Activity (3T3-L1 [2]): Active
Activity (3T3-L1 [3]): Active
Activity (3T3-L1 [4]): Active
Activity (3T3-L1 [5]): Active
Activity (3T3-L1 [6]): Active
Activity (3T3-L1 [7]): Active
Activity (3T3-L1 [1]): Active
Activity (3T3-L1 [8]): 250.63%
Activity (3T3-L1 [9]): 179.84%
Activity (3T3-L1 [10]): 317.18%

C=C(C)[C@@H]1Cc2c(cc(O)c3c2O[C@]2(CC=C(C)C)c4ccc(O)cc4O[C@]2(O)C3=O)O1
Activity (3T3-L1 [1]): inactive

CC(C)=CCc1c(O)cc2oc(-c3ccc(O)cc3O)c(CC=C(C)C)c(=O)c2c1O
Activity (3T3-L1 [1]): inactive

CC(C)=CC[C@]12Oc3cc4c(c(O)c3C(=O)[C@@]1(O)Oc1cc(O)ccc12)C[C@@H](O)C(C)(C)O4
Activity (3T3-L1 [1]): inactive

CC(C)=CCc1c(-c2ccc(O)cc2O)oc2c3c(cc(O)c2c1=O)O[C@H](C)C3(C)C [NIGRASIN H]
Activity (3T3-L1 [2]): Active
Activity (3T3-L1 [3]): Active
Activity (3T3-L1 [4]): Active
Activity (3T3-L1 [5]): Active
Activity (3T3-L1 [6]): Active
Activity (3T3-L1 [7]): Active
Activity (3T3-L1 [1]): Active
Activity (3T3-L1 [8]): 203.39%
Activity (3T3-L1 [9]): 102.16%
Activity (3T3-L1 [10]): 143.94%

C=C(C)C(O)CC/C(C)=C/CC/C(C)=C/C[C@@]12Oc3cc(O)cc(O)c3C(=O)[C@]1(O)Oc1cc(O)ccc12 (stereo partly specified)
Activity (3T3-L1 [1]): inactive

CN(CCOc1ccc(CC2SC(=O)NC2=O)cc1)c1ccccn1 (stereo unspecified) [ROSIGLITAZONE]
Activity (3T3-L1 [11]): Active
Activity (3T3-L1 [12]): 450.32%

CC(C)=CC[C@]12Oc3cc4c(c(O)c3C(=O)[C@@]1(O)Oc1cc(O)ccc12)C[C@H](O)C(C)(C)O4
Activity (3T3-L1 [1]): inactive

C=C(C)[C@H]1Cc2c(cc(O)c3c2O[C@]2(CC=C(C)C)c4ccc(O)cc4O[C@]2(O)C3=O)O1
Activity (3T3-L1 [1]): inactive
